SMILES strings stand for the structures. The source made the active and inactive calls. The calls are words filed in the database; no cut-off is given here. Where a SMILES comes first, the peptide text is derived from it.

Assay [1] concerns Lipid bilayer. Put plainly: Inhibition of PEG-induced DOPC/DOPE/DOPG/CH (50/30/10/10 mol%) small unilamellar vesicles assessed as lipid mixing at 1:100 compound: lipid concentration preincubated for 10 mins followed by PEG addition by spectrofluorometric analysis (reference value: 67.8 +/- 2.7 %). In outline: (§1)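 Lipid mixing followed as FRET dilution. Vesicles carrying 0.8 mol% NBD-PE and Rh-PE mixed 1:9 with probe-free vesicles at 200 μM lipid. Peptide 2 μM added 10 min before 6% (w/v) PEG at 37 °C. NBD donor intensity rise recorded over time; TX-100 defines complete mixing.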

Assay [2] concerns Lipid bilayer. Put plainly: Inhibition of PEG-induced DOPC/DOPE/DOPG/CH (40/30/10/20 mol%) small unilamellar vesicle assessed as content mixing at 1:100 compound: lipid concentration preincubated for 10 mins followed by PEG addition by fluorescence based analysis (reference value: 23.0 +/- 0.9 %). In outline: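 Content mixing by Tb3+/DPA complex fluorescence. Vesicles loaded with 8 mM TbCl3 or 80 mM DPA, external probe removed by gel filtration. Mixed 1:1 at 200 μM lipid; peptide 2 μM added 10 min before 6% (w/v) PEG, 37 °C. Normalised to co-encapsulated and detergent-treated samples.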

The test system of assay [3] is Lipid bilayer. Put plainly: Inhibition of PEG-induced DOPC/DOPE/DOPG (60/30/10 mol%) small unilamellar vesicle assessed as content leakage at 1:100 compound: lipid concentration preincubated for 10 mins followed by PEG addition by fluorescence based analysis (reference value: 11.7 +/- 0.4 %). In outline: (§2)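 Leakage read as loss of fluorescence from vesicles co-encapsulating 8 mM TbCl3 and 80 mM DPA, external probe removed. Lipid 200 μM; peptide 2 μM added 10 min before 6% (w/v) PEG at 37 °C. 100% leakage set with 0.1% (w/v) Triton X-100.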

The subject of assay [4] is Lipid bilayer. Put plainly: Inhibition of PEG-induced DOPC/DOPE/DOPG/CH (50/30/10/10 mol%) small unilamellar vesicles assessed as content leakage at 1:100 compound: lipid concentration preincubated for 10 mins followed by PEG addition by fluorescence based analysis (reference value: 13.6 +/- 0.5 %). The method in brief:
as §2

Assay [5] concerns Lipid bilayer. Put plainly: Inhibition of PEG-induced DOPC/DOPE/DOPG/CH (40/30/10/20 mol%) small unilamellar vesicles assessed as content leakage at 1:100 compound: lipid concentration preincubated for 10 mins followed by PEG addition by fluorescence based analysis (reference value: 11.1 +/- 0.4 %). In outline: as §2
The test system of assay [6] is Lipid bilayer. Put plainly: Binding affinity to DOPC/DOPE/DOPG (60/30/10 mol%) small unilamellar vesicles assessed as membrane organization and dynamic by measuring increase in fluorescence intensity at 1:100 compound: lipid concentration by tryptophan fluorescence based spectrofluorometric analysis. In outline: (§3)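 Tryptophan fluorescence spectra of the peptide recorded in buffer and with SUVs. Lipid:peptide 100:1, total lipid 200 μM, in 10 mM TES, 100 mM NaCl, 1 mM CaCl2, 1 mM EDTA, pH 7.4. At least three independent measurements averaged.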

The subject of assay [7] is Lipid bilayer. Put plainly: Binding affinity to DOPC/DOPE/DOPG/CH (40/30/10/20 mol%) small unilamellar vesicles assessed as membrane organization and dynamic by measuring increase in fluorescence intensity at 1:100 compound: lipid concentration by tryptophan fluorescence based spectrofluorometric analysis. The method in brief:
as §3

In assay [8] the test system is Lipid bilayer. Put plainly: Inhibition of PEG-induced DOPC/DOPE/DOPG/CH (40/30/10/20 mol%) small unilamellar vesicles assessed as increase in lipid mixing at 1:100 compound: lipid concentration preincubated for 10 mins followed by PEG addition by spectrofluorometric analysis relative to control. The method in brief: as §1
Assay [9] has as its system Lipid bilayer. Put plainly: Disruption of interfacial region in DOPC/DOPE/DOPG (60/30/10 mol%) small unilamellar vesicles at 2 to 10 uM by TMA-DPH based fluorescence anisotropy. The note with it: dose 2-10 µM. The method in brief:
(§4)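 TMA-DPH steady-state anisotropy in SUVs (200 μM total lipid) across a range of peptide concentrations. Excitation 360 nm, emission 428 nm, 5 nm slits. Buffer 10 mM TES, 100 mM NaCl, 1 mM CaCl2, 1 mM EDTA, pH 7.4, 37 °C. Anisotropy from polarised intensities with G-factor correction; mean ± S.E. of at least three measurements.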

For assay [10], the system named is Lipid bilayer. Put plainly: Disruption of interfacial region in DOPC/DOPE/DOPG/CH (40/30/10/20 mol%) small unilamellar vesicles at 2 to 10 uM by TMA-DPH based fluorescence anisotropy. Conditions: dose 2-10 µM. The method in brief:
as §4

Assay [11] relates to Lipid bilayer. Put plainly: Inhibition of interfacial polarity in DOPC/DOPE/DOPG (60/30/10 mol%) small unilamellar vesicles assessed as decrease in interfacial polarity at 2 to 10 uM by TMA-DPH fluorescence analysis. The note with it: dose 2-10 µM. The method in brief:
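Interfacial polarity from TMA-DPH mean fluorescence lifetime in SUVs across peptide concentrations. TCSPC with 340 nm pulsed LED excitation, Ludox for IRF, 10 000 peak counts. Multi-exponential fits with χ2 ≤ 1.2; intensity-averaged lifetime. Run at 37 °C, pH 7.4 TES buffer, 200 μM lipid.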

Assay [12] has as its system Lipid bilayer. Put plainly: Reduction of apparent rotational correlation time in DOPC/DOPE/DOPG/CH (50/30/10/10 mol%) small unilamellar vesicles at 2 to 10 uM by TMA-DPH anisotropy analysis. The note with it: dose 2-10 µM. The method in brief:
(§5)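 Apparent rotational correlation time of TMA-DPH from the Perrin equation, combining steady-state anisotropy and mean lifetime with r0 = 0.4. SUVs at 200 μM lipid with varying peptide, in TES/NaCl/CaCl2/EDTA buffer pH 7.4 at 37 °C; at least three measurements.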

In assay [13] the test system is Lipid bilayer. Put plainly: Reduction of apparent rotational correlation time in DOPC/DOPE/DOPG/CH (40/30/10/20 mol%) small unilamellar vesicles at 2 to 10 uM by TMA-DPH anisotropy analysis. The note with it: dose 2-10 µM. In outline: as §5
Assay [14] concerns Influenza A virus H3N2. Put plainly: Antiviral activity against Influenza A virus X-31 (H3N2) infected in MDCK cells assessed as inhibition of viral infection preincubated for 48 hrs followed by viral infection for 45 mins by MTT assay. It counts as functional, organism-based. Conditions: X-31, MDCK. In outline:
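A549 or MDCK cells seeded 1.5 × 10^4 per well, grown 24 h. Virus premixed with two-fold serial peptide dilutions in serum-free medium with trypsin (2.5 μg ml-1). Cells infected 45 min at 37 °C, washed, then kept 48 h in medium with 0.1% FBS, 0.3% BSA and trypsin. MTT 4 h, absorbance 570 nm. CPE inhibition normalised to cell and virus controls, dose-response fit for EC50; at least 3 sets.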

The test system of assay [15] is Influenza A virus H3N2. Put plainly: Antiviral activity against Influenza A virus X-31 (H3N2) infected in human A549 cells assessed as reduction in viral M1 protein expression level incubated for 48 hrs post infection by Western blot analysis. Type of assay: functional, organism-based. In outline: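 Cells seeded at 0.25 × 10^6 per well and co-infected with virus–peptide mixtures as in the CPE assay. Lysed in RIPA with protease inhibitor 48 h post-infection, protein by BCA. Run on 12% SDS-PAGE, transferred to PVDF, blocked in 3% milk. Probed with anti-M1 (1:1000) and HRP anti-mouse IgG (1:10 000); β-actin as loading control after stripping.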

With `CC[C@H](C)[C@H](NC(=O)[C@H](CC(C)C)NC(=O)[C@H](C)NC(=O)[C@@H](NC(=O)[C@H](Cc1ccccc1)NC(=O)[C@H](CCCCN)NC(=O)[C@@H]1CCCN1C(=O)[C@H](CC(N)=O)NC(=O)[C@@H](NC(=O)[C@H](C)NC(=O)[C@H](CS)NC(=O)[C@H](Cc1ccccc1)NC(=O)CNC(=O)[C@H](CO)NC(=O)[C@H](CC(=O)O)NC(=O)[C@H](Cc1c[nH]c2ccccc12)NC(=O)[C@@H](NC(=O)[C@@H](N)[C@@H](C)O)[C@@H](C)O)C(C)C)C(C)C)C(=O)N[C@@H](CS)C(=O)N[C@@H](CC(=O)O)C(=O)N[C@@H](Cc1c[nH]c2ccccc12)C(=O)N[C@@H](CO)C(=O)NCC(=O)O` (H-TTWDSGFCAVNPKFVALICDWSG-OH), the inhibition was 72.1% in [1]; 15.5% in assay [2]; 8.7% in assay [3]; 8.3% in assay [4]; 14.4% in assay [5]; 8% in [8]. The inhibition entry in assay [11] is on record as “Active; Partial Reduction Is Observed”. Further, the result in assay [6], in assay [7], in assay [9], in [12] and in [13] was Active. In addition, the Activity result was “Active; Less Stiff In Membranes” in [10] and “Dose-dependent-effect” in [15]. Besides, the EC50 in assay [14] is around 21.6 µM.

(Values after ChEMBL document CHEMBL6182829, “Developing peptide-based fusion inhibitors as an antiviral strategy utilizing coronin 1 as a template” (RSC Med Chem, 2025).)
